Results from ChEMBL document CHEMBL1909630, “Azaxanthene based selective glucocorticoid receptor modulators: design, synthesis, and pharmacological evaluation of (S)-4-(5-(1-((1,3,4-thiadiazol-2-yl)amino)-2-methyl-1-oxopropan-2-yl)-5H-chromeno[2,3-b]pyridin-2-yl)-2-fluoro-N,N-dimethylbenzamide (BMS-776532) and its methylene homologue …” (J Med Chem, 2011).
pKi: −log10 of the molar value. Calls of active or inactive are those of the source. No cut-off for these calls is given here.

Experiments:
[1] = Oral bioavailability in Sprague-Dawley rat at 10 mg/kg; assay type: ADME, organism-based; conditions: in vivo
Procedure, shortened: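 Male Sprague-Dawley rats received a single intravenous (1 mg/kg) or oral (10 or 50 mg/kg) dose. Plasma pharmacokinetic parameters were derived from these profiles.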

Rattus norvegicus [2] = assay: Antiinflammatory activity in Freund's complete adjuvant-induced Lewis rat arthritis model assessed as reduction in paw swelling at 50 mg/kg/day, po qd for 21 days; assay type: functional, organism-based
Procedure, shortened: (§1)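 Male Lewis rats were inoculated with Mycobacterium butyricum in incomplete Freund's adjuvant. Oral dosing was daily and preventative, running from day 0 to day 21. Onset and progression of arthritis were followed, and ED50 was estimated from the dose response.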

Estrogen receptor = molecular target: T1, Estrogen receptor (Homo sapiens, UniProt P03372); assay: Displacement of fluorescently labeled ligand from ERalpha receptor by fluorescence polarization assay
T1 sequence (P03372 whole entry): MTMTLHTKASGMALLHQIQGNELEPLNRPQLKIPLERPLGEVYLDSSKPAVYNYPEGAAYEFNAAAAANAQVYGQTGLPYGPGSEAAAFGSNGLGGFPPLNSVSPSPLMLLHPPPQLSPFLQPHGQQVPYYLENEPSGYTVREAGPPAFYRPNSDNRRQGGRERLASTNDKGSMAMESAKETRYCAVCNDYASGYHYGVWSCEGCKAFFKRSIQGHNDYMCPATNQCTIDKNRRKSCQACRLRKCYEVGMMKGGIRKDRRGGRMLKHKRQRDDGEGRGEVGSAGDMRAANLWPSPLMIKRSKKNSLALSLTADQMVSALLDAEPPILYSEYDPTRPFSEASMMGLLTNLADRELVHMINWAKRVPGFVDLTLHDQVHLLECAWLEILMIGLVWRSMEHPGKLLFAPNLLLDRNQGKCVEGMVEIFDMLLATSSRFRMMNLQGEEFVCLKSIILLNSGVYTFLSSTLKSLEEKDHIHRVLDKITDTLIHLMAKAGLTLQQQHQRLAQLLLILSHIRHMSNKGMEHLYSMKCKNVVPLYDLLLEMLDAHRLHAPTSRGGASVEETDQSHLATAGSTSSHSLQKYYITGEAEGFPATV
Procedure, shortened: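 Binding was measured by fluorescence polarization competition between compound and a fluorescent ligand for full-length receptor or ligand-binding domain. Values are means of at least two experiments.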

Rattus norvegicus [3] = assay: Antiinflammatory activity in Freund's complete adjuvant-induced Lewis rat arthritis model assessed as reduction in paw swelling at 25 mg/kg/day, po qd for 21 days; assay type: functional, organism-based; procedure, shortened: as §1

| bioavailability [1] | pKi (Estrogen receptor) | SMILES | Activity (Rattus norvegicus [2]) | Activity (Rattus norvegicus [3]) |
| --- | --- | --- | --- | --- |
| 20% | < 4.12 | CN(C)C(=O)c1ccc(-c2ccc3c(n2)Oc2ccccc2[C@H]3C(C)(C)C(=O)Nc2nncs2)cc1F | Active |  |
| 17% | < 4.12 | CCN(C)C(=O)c1ccc(-c2ccc3c(n2)Oc2ccccc2[C@@H]3C(C)(C)C(=O)Nc2nncs2)cc1F |  | Active |
